The source of these data is ChEMBL document CHEMBL1141319, “Cinnamic ester derivatives from Oxalis pes-caprae (Bermuda buttercup)” (2007).

Test [1] relates to Lactuca sativa. The test is described as follows: Phytotoxicity against Lactuca sativa assessed as inhibition of shoot length at 100 uM relative to control. The class given is functional. Further details: scale not given: the % may be the effect or the level left. The method, boiled down: (§1)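 Lettuce seeds (cv. Napoli V.F.), selected for uniformity, 25 per 50 mm dish on filter paper with 5 mL test solution in 10 mM MES pH 6. Tested at 10^-4 M, diluted to 10-5–10-7 M. Dishes sealed and kept at 25 °C in the dark, with germination counted daily for 5 days. Seedlings frozen at -20 °C before measuring. Four replicates with parallel controls; results given as % difference from control, Student's t test.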

Test [2] relates to Lactuca sativa. The experiment in a line: Phytotoxicity against Lactuca sativa assessed as inhibition of seed germination relative to control. Also on record: concentration or dose not given beside the values. In kind it is functional. A digest of the protocol:
as §1

Test [3] relates to Lactuca sativa. The test is described as follows: Phytotoxicity against Lactuca sativa assessed as inhibition of shoot length at 1 to 10 nM relative to control. The class given is functional, organism-based.
Test [4] relates to Lactuca sativa. The experiment in a line: Phytotoxicity against Lactuca sativa assessed as inhibition of shoot length at 0.1 uM to 0.1 mM relative to control. Also on record: scale not given: the % may be the effect or the level left. In kind it is functional. A digest of the protocol: as §1
In test [5] the test system is Lactuca sativa. The test is described as follows: Phytotoxicity against Lactuca sativa assessed as inhibition of root length at 0.1 mM relative to control. In kind it is functional. Also on record: scale not given: the % may be the effect or the level left. The method, boiled down:
as §1

Test [6] relates to Lactuca sativa. The test is described as follows: Phytotoxicity against Lactuca sativa assessed as inhibition of seed germination at 1 to 10 nM relative to control. In kind it is functional, organism-based.
Test [7] concerns Lactuca sativa. The test is described as follows: Phytotoxicity against Lactuca sativa assessed as inhibition of root length upto 0.1 uM relative to control. In kind it is functional, organism-based. The method, boiled down:
as §1

The subject of test [8] is Lactuca sativa. The experiment in a line: Phytotoxicity against Lactuca sativa assessed as inhibition of radical length at 0.1 uM to 0.1 mM relative to control. The class given is functional. Further details: scale not given: the % may be the effect or the level left. A digest of the protocol: as §1

Activity calls are given as the source filed them. The rule behind the calls is not given here. Where only a bound is given, the exact number is not on record here.

With `COc1cc(/C=C/C(=O)OCCO)cc(OC)c1OC`, the Activity in test [1] is recorded as 30%; in test [2], 10%.

`O=C(/C=C/c1ccc(O)c(O)c1)OCCO`: the result in test [3] and in test [6] was inactive. The Activity in test [1] is 100%; in test [4], 100%; in test [5], “>=80%”; in test [2] it was 10%; in test [8], 100%. In addition, the result in test [7] was Active.

For the compound `COc1cc(/C=C/C(=O)Oc2cccc(O)c2)cc(OC)c1OC`, the results for the Activity in test [1], in test [5] and in test [2] were 60%, “>=80%” and 10%, respectively.

Take `COc1cccc(OC(=O)/C=C/c2cc(OC)c(OC)c(OC)c2)c1`: the Activity in test [1] is listed as 60%; in test [2], 10%.

Regarding `COc1cc(/C=C/C(=O)OCCOC(C)=O)cc(OC)c1OC`, the Activity in test [1] was 60%; in test [5] it was “>=80%”; in test [2], 10%.

`COc1cc(/C=C/C(=O)OCCO)cc(OC)c1O`: the Activity in test [1] turned out to be 30%; in test [2], 10%.

In the case of `COc1cc(/C=C/C(=O)Oc2cccc(O)c2)cc(OC)c1O`, the Activity is recorded as 60% in test [1], “>=80%” in test [5] and 10% in test [2].
